The source made the active and inactive calls. The calls are words filed in the database; no cut-off is given here.

Assay [1] concerns HCT-116. Kind of assay: Induction of apoptosis in human HCT-116 cells assessed as necrosis cells at 10 uM incubated for > 6 hrs by annexin V/PI staining based analysis (Rvb=0.55%). Format: functional.
In assay [2] the target is Aurora kinase B (Homo sapiens) (UniProt Q96GD4). The assay is described as follows: Inhibition of AURKB (unknown origin) at 1000 nM in the presence of ATP by Kinome scan method relative to control.
The species named for assay [3] is Homo sapiens. Kind of assay: Inhibition of CDK2/cyclin A (unknown origin) at 1000 nM in the presence of ATP by Kinome scan method relative to control.
Assay [4] has as its target Ribosomal protein S6 kinase beta-1 (Homo sapiens) (UniProt P23443). Kind of assay: Inhibition of RPS6KB1 (unknown origin) at 1000 nM in the presence of ATP by Kinome scan method relative to control.
The target in assay [5] is Dual specificity protein kinase CLK1 (Homo sapiens) (UniProt P49759). Kind of assay: Inhibition of CLK (unknown origin) in human MDA-MB-468 cells assessed as SRSF4 phosphorylation level incubated for 3 hrs by immunoblot analysis. Format: cell-based.
For assay [6], the system named is HCT-116. Kind of assay: Induction of cell cycle arrest in human HCT-116 cells assessed as S phase at 1 uM incubated for 24 hrs by flow cytometry analysis (Rvb=46.4%). Format: functional.
Assay [7] concerns the target Dual specificity protein kinase CLK1 (Homo sapiens) (UniProt P49759). Kind of assay: Inhibition of CLK (unknown origin) in human 184-hTERT cells assessed as induction in alternative splicing effect in MRPS10-GUCA1B level incubated for 6 hrs by RT-PCR analysis. Format: cell-based. As to conditions: dose 0.2-5 µM. The essentials:
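Cells exposed to graded T3 concentrations for 6 h (chosen to avoid cytotoxicity), with a DMSO vehicle control. Total RNA was reverse-transcribed with oligo-dT primers. Targeted splice or conjoined-gene products were quantified by real-time qPCR or by targeted next-generation sequencing. Conjoined-gene isoform expression was normalized to a sequenced housekeeping gene.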

Dual specificity protein kinase CLK1 (Homo sapiens), sequence (P49759 whole entry, looked up, canonical isoform): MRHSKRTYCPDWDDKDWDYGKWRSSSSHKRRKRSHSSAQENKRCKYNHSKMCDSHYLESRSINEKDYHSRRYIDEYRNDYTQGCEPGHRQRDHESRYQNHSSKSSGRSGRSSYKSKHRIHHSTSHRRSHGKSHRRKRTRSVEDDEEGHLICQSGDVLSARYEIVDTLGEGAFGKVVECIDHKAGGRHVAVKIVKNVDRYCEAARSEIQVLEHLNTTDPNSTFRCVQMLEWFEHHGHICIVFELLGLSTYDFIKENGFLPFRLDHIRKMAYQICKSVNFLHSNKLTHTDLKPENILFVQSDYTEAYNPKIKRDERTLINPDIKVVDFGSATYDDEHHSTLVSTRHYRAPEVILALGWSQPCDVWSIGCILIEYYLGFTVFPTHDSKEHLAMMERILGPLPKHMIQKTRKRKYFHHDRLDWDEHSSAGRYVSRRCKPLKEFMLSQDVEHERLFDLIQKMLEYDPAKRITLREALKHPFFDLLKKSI
Aurora kinase B (Homo sapiens), sequence (Q96GD4 whole entry): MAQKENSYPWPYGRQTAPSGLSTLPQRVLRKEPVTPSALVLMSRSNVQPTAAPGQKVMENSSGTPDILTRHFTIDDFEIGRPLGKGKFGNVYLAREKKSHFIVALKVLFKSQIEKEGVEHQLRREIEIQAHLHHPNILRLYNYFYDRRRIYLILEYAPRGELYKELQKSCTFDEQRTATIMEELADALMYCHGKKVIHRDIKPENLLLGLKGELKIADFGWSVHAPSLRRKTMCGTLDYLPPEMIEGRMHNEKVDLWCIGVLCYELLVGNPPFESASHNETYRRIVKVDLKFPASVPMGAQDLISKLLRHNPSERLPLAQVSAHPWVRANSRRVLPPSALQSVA
Ribosomal protein S6 kinase beta-1 (Homo sapiens), sequence (P23443 whole entry, looked up): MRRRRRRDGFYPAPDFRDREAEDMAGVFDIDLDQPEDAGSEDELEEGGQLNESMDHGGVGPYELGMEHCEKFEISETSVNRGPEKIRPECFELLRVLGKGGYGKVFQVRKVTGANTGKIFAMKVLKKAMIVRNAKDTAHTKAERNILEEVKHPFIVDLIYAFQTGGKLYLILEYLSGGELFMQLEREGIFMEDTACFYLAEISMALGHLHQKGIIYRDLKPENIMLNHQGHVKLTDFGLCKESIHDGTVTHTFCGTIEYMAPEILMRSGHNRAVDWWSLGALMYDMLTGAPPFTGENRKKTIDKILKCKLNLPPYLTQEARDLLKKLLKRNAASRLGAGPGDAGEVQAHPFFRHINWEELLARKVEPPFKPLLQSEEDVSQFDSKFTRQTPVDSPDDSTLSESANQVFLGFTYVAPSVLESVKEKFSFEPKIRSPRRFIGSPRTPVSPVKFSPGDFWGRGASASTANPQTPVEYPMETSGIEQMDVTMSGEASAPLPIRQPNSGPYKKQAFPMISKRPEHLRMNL

Turning to `CN1CCN(C(=O)C(C)(C)c2ccc(C(=O)Nc3cn4cc(-c5ccncc5)ccc4n3)cc2)CC1` [T3-CLK], the Activity worked out at 0.86% in assay [1] and 46.7% in assay [6]. Further, the inhibition in assay [2] was 16%; in assay [3], 3%; in assay [4] it was 1%; in assay [7], “Dose-Dependent Effect”. Further, the inhibition entry in assay [5] was “Active”.

A word on the inhibition: it is the percentage by which the read-out fell short of the control.

Values taken from ChEMBL document CHEMBL5696444 (Nat Commun, 2017).
